Rows were chosen to be rich in hits. Some 5.4% of all compounds tested hit in one or more screens of this group.
SKKanGAS inh: inhibitors of SKKanGAS S. pyogenes growth in kanamycin (SK-promoter or general growth effect); BacTiter-Glo, 6 h; 300,000 compounds, 1.3% hits; inhibition, % at 7.5 µM;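 active means mean replicate score, as percent of positive control median, at least 50; inconclusive means mean below 50 but one replicate at or above 50; inactive means mean and every replicate below 50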;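 further: strain carries kanamycin resistance gene driven by streptokinase promoter and grows in 40 µg/ml kanamycin; loss of luminescence reflects streptokinase promoter inhibition or plain growth inhibition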
CSC inhib: cancer stem cell inhibition. cancer stem cell-like cells viability, luminescence. inhibition, % at 7.5 µM. 300,000 compounds, 1.1% hits; in the data active means inhibition above about 75%; inconclusive means no clear call, values can overlap the other calls; tested in HMLE shEcad cells
T cruzi repl: T. cruzi replication inhibition; T. cruzi beta-gal in NIH3T3, luminescence, 90 h; inhibition, % (no concentration beside the values); 300,000 compounds, 1.4% hits; AID 1885;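 active means mean inhibition across valid replicates above about 55%, limit read from the data; inconclusive means mean below that limit but half or more replicates reach it; inactive means mean below it, under half of replicates reach it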;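 further: signal also drops with host cell toxicity which is not excluded here; higher percent means less beta-gal luminescence so fewer parasites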
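System: Mouse NIH/3T3 fibroblasts infected with β-gal-expressing T. cruzi Tulahuen C4 | Quantity: NIH/3T3 cells, 5,000 per well | Reagent: 5000 reporter trypomastigotes per well | Dosing: Compound pinned at 50 nL/well, DMSO | Schedule: 3 h host attachment, then at least 90 h co-culture | Detection: GalScreen luminescence, 60 min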
Mdm2-MdmX inh: disrupts the human Mdm2-MdmX interaction; 330,000 compounds, 3% hits; AID 485346; inhibition, % at 8 µM; SaOS-2 split-luciferase Mdm2/MdmX complementation, luminescence; O15151+Q00987;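 active means inhibition of at least 50% at 8 µM in the primary screen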
Target sequence (O15151 whole entry, looked up): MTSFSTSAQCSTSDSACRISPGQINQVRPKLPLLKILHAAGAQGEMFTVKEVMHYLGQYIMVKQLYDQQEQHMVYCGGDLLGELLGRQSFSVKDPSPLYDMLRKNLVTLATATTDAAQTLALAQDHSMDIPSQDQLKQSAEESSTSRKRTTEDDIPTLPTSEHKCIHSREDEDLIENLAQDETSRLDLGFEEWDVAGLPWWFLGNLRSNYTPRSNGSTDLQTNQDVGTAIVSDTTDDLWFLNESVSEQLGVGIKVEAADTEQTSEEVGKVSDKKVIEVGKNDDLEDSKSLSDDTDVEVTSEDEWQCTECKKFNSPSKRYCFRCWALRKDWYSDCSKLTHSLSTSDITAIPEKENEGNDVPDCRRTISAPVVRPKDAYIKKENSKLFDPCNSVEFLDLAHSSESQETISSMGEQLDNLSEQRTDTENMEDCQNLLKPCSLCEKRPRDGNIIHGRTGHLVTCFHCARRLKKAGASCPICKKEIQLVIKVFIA
Target sequence (Q00987 whole entry, looked up): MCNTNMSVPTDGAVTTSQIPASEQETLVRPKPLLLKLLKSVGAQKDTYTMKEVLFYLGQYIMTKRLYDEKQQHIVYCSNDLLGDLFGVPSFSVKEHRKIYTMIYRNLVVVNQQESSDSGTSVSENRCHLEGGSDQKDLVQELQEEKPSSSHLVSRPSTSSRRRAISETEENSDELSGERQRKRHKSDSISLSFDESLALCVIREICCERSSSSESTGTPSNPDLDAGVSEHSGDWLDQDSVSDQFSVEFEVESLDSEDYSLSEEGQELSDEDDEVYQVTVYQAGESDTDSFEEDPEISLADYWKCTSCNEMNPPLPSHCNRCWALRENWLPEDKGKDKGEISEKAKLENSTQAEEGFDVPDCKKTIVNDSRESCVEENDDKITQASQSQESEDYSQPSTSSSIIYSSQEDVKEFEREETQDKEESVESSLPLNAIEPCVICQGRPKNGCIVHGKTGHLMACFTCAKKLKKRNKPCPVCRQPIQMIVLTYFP
aSyn 5UTR inh: 5' untranslated region of α-synuclein, MLPCN primary screen | alpha-synuclein 5'UTR reporter, inhibitor activity | inhibition, % (tested at 7.5 µM) | 300,000 compounds, 0.82% hits | AID 1813; in the data active means inhibition above about 60%; inconclusive means no clear call, values can overlap the other calls;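 further: H4 neuroglioblastoma cells stably carrying SNCA 5'UTR luciferase fusion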
A number is an active result; n = inactive; u = inconclusive; x = not tested or not shown.

SMILES | SKKanGAS inh | CSC inhib | T cruzi repl | Mdm2-MdmX inh | aSyn 5UTR inh
COc1ccc(CCNC(=O)c2cc(S(=O)(=O)N3CCOCC3)cn2C)cc1OC | n | n | n | n | n
CCCOc1ccc(/C=N/NC(=S)Nc2ccccc2[N+](=O)[O-])c(O)c1 | 102 | 89 | n | x | 101
C/C(=N\Nc1nc2ccccc2[nH]1)c1ccc2c(c1)OCCO2 | n | n | 56.7 | n | n
O=[N+]([O-])c1cc(S(=O)(=O)Nc2ccccc2)ccc1N1CCN(c2ccccc2)CC1 | 50 | n | n | n | n
COc1ccccc1OC(=O)c1cc2ccccc2oc1=O | n | n | n | n | n
COc1ccc(C(c2c(O)nc[nH]c2=O)c2c(O)nc[nH]c2=O)cc1 | n | n | n | n | n
COc1ccc(CN(CCN)C2CC(C)N(C)CC2C)cc1 (centres undefined) | n | n | n | n | n
Cc1ccc(C(C)C)cc1OCC(=O)Nc1ccc(N2CCCCC2)cc1 | n | n | 62.5 | n | n
COc1cc(C(=O)OCC(=O)NC2CCCCC2)cc2c1OCCO2 | x | x | x | n | x
CCOc1ccc2[nH]c(=O)c(CN(Cc3cccs3)Cc3nnnn3C(C)(C)CC)cc2c1 | n | n | 58.5 | n | n
CCOc1ccc2nc(NC(=O)CSc3nnnn3C3CCCCC3)sc2c1 | n | n | 56 | n | n
CCOC(=O)N1CCC(N2CCCC(C(=O)c3ccc4cc(OC)ccc4c3)C2)CC1 (centres undefined) | x | n | 56.3 | n | n
Cc1cc[n+](C2=C([O-])c3ccccc3C(=O)/C2=N\S(=O)(=O)c2cccs2)cc1C | n | n | 57 | n | 74
Cc1cc(C)cc(NS(=O)(=O)c2ccc(NC(=O)c3ccccc3C(=O)O)cc2)c1 | n | n | n | n | n
CCCSc1nc2c(c(=O)[nH]c(=O)n2C)n1Cc1ccc(C)cc1 | n | n | n | n | n
O=C(NC1CCCC1)C(c1cccnc1)N(Cc1ccccc1F)C(=O)c1csnn1 (centres undefined) | n | n | n | n | n
O=C(/C=C/c1ccc2ccccc2n1)N1CCN(c2ccccc2)CC1 | n | n | n | n | n
O=C(c1cccc(S(=O)(=O)N2CCOCC2)c1)N1CCCC(C(F)(F)F)C1 (centres undefined) | n | n | n | n | n
COc1c(CC=C(C)C)cc(C2CC(=O)c3c(O)cc(O)cc3O2)cc1CC=C(C)C (centres undefined) | 100.9 | 100.2 | n | n | n
COc1cccc(-c2sc3ccc(OC)cc3c2-c2ccc(O)cc2)c1 | x | 129 | x | n | x
Cc1ccc(Cl)cc1NC(=S)N(Cc1ccccc1)Cc1cccnc1 | n | n | 76 | n | n
CCN(CC)c1ccc(/C=C/c2nc3ccccc3s2)cc1 | u | 90.4 | n | n | n
CC(C)Cc1nc2ccc(N)cc2[nH]1 | n | n | n | n | n
C/C(O)=C/c1nc2ccccc2[nH]c1=O | n | n | n | n | n
Cc1ccc(OCCCCn2ccnc2)c(Cl)c1 | n | n | 61 | n | n
SMILES | SKKanGAS inh | CSC inhib | T cruzi repl | Mdm2-MdmX inh | aSyn 5UTR inh
Cc1ncc(CO)c(/C=N/NC(=S)Nc2ccc(Cl)c(Cl)c2)c1O | 66 | n | n | n | n
CCC(C)NCCCOc1cc(Cl)ccc1Cl (centres undefined) | n | n | n | n | n
Cn1c(SCC(=O)NNC(=O)c2ccccc2)nnc1C(F)(F)F | x | x | x | n | x
Cc1ccc(-n2nnnc2SCC(=O)c2cc(C)n(-c3cc(C)on3)c2C)c(C)c1 | u | 140 | n | n | n
CCn1c(C)cs/c1=N\C(=S)Nc1ccccc1C | n | n | n | n | n
COc1ccccc1C(=O)NCC(=O)NNc1ncnc(N)c1[N+](=O)[O-] | n | n | n | n | n
Cc1ccccc1C(=O)/C(C#N)=N/Nc1c(C)n(C)n(-c2ccccc2)c1=O | 66 | n | n | x | 79
O=C(Cc1ccccc1)N/N=C/c1ccc([N+](=O)[O-])s1 | n | n | n | n | n
COCCn1c(SCC(=O)Nc2ccc(F)cc2)nc2c([nH]c3ccccc32)c1=O | 51 | n | n | n | n
Cc1cc(Nc2ccc(O)cc2)ccc1N | x | n | x | n | x
Cc1cc(Cl)ccc1NC(=S)NCCc1ccc(Cl)cc1 | n | n | n | n | n
COc1ccc(Br)cc1C(=O)Nc1ccccc1N1CCN(C(=O)c2ccccc2)CC1 | n | n | 59 | n | n
C[C@H](CO)N1C[C@H](C)[C@@H](CN(C)S(=O)(=O)c2ccccc2)Oc2ccc(NS(=O)(=O)c3ccccc3)cc2C1=O | x | x | x | n | x
C=C(C)C1CC=C(C)/C(=N\NC(=S)Nc2ccc(C)cc2)C1 (centres undefined) | n | n | n | n | n
CCCCCCn1c(=O)c(C(=O)N/N=C/c2cccc(F)c2)c(O)c2ccccc21 | 63 | n | n | n | n
C=CCn1c(SCc2c(C)noc2C)nc2sc3c(c2c1=O)CCCCC3 | 54.3 | 94.4 | n | n | 64.7
COc1ccccc1CNC(=O)C1CCC(CNS(=O)(=O)c2ccc(F)cc2)CC1 (centres undefined) | n | n | n | n | n
Cc1ccc(C)c(Oc2ccc(S(=O)(=O)N3CCN(C)CC3)cn2)c1 | n | n | 55.1 | n | n
Cc1ccnc(N=O)c1 | x | x | x | n | x
Cc1cc(C(=O)CSc2cccc[n+]2[O-])c(C)n1-c1ccccc1 | n | n | n | n | u
C=CCc1cc(Cl)ccc1OCCOCCNC(C)CC (centres undefined) | n | 131 | n | n | n
O=C(N/N=C/c1ccc([N+](=O)[O-])s1)C(O)c1ccccc1 (centres undefined) | n | n | 77 | n | n
Nc1nc(Cl)nc2ncn(Cc3ccccc3)c12 | n | n | n | n | n
COc1cccc(/C=C2/SC(=S)N(CC(=O)NNC(=O)c3ccccc3O)C2=O)c1 | 98 | x | n | n | n
Cc1nn2c(-c3ccccn3)ccnc2c1Cl | n | n | n | n | n
SMILES | SKKanGAS inh | CSC inhib | T cruzi repl | Mdm2-MdmX inh | aSyn 5UTR inh
NC1CCN(c2nc3c(cc2F)c(=O)c(C(=O)O)cn3-c2ccc(F)cc2F)C1 (centres undefined) | 103 | n | n | n | n
CCOc1cccc(/C=N/Nc2nc(N3CCCC3)nc(N3CCCC3)n2)c1O | n | n | n | n | n
COc1ccc(-c2ccc(OC)c([C@H]3[C@@H]4C=CCC[C@@]4(C)C(=O)N3Cc3ccccc3)c2)cc1OC | n | n | n | n | n
CCOc1ccc(C(=O)NC(=S)Nc2ccc(N3CCC(C)CC3)cc2)cc1[N+](=O)[O-] | n | x | n | x | n
C=C[C@]1(C)C[C@H]1[C@H](NP(=O)(c1ccccc1)c1ccccc1)c1ccccc1 | x | n | x | n | x
c1cnc2ccc(C(c3nnnn3C3CCCCC3)N3CCN(C4CCCCC4)CC3)cc2c1 (centres undefined) | n | n | 69 | n | n
COc1ccc(-c2ccc([C@H]3[C@@H]4C=CCC[C@@]4(C)C(=O)N3Cc3ccccc3)c(F)c2)cc1 | 58 | n | n | n | n
CCCCN(CC)CCCNC(=S)Nc1ccc2nc(N3CCN(CC)CC3)cc(C)c2c1 | n | n | n | n | n
CCC(C)NCCOCCOc1ccc(Cl)c2ccccc12 (centres undefined) | n | x | 55 | n | n
N=C1/C(=C\c2ccc(-c3cccc(C(=O)O)c3)o2)C(=O)N=C2SC=C(c3ccccc3)N12 | 79 | n | n | n | n
CC1CCN(c2ccccc2NC(=S)NC(=O)C(C)(C)C)CC1 | 58 | n | n | n | n
